Screening results from PubChem BioAssay.
In the library only some 3.5% were active in any assay of this set; here they are far more common.
RGS4 act = potentiators or activators of RGS4; HEK293 M3R/inducible RGS4, carbachol calcium flux Fluo4; stronger effect = lower value; B-score at 10 µM; hit rate 0.92% among 310,000;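 active = B-score of the integrated calcium signal more than 4 SD below the library mean, with starting fluorescence not abnormally high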;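 also: negative B-score means reduced calcium response which marks RGS4 activation or potentiation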
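Reagent: ECmax carbachol challenge; Test system: M3R-expressing HEK293 line, RGS4 induced by doxycycline; Schedule: overnight RGS4 induction, 30 min dye load 37 °C, 20 min compound RT; Detection: calcium dye Fluo4 fluorescence; Read-out: Agonist-evoked peak-minus-minimum fluorescence over baseline, integrated ratio, B score.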
RGS4 inh = inhibitors of human RGS4; AID 463165; HEK293 M3R/RGS4 inducible, Fluo-4 calcium flux; stronger effect = higher value; triggered by carbachol at its EC20; B-score at 10 µM; hit rate 0.45% among 310,000;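 active = B-score, a plate-corrected calcium signal, over three deviations above library mean, with baseline fluorescence within five deviations of library mean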;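 also: RGS4 expression induced by doxycycline in cells with stable M3 receptor; B-score is computed from the integrated fluorescence ratio over baseline after carbachol; higher B-score means a larger calcium signal and so more RGS4 inhibition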
Target sequence (P49798 whole entry, looked up): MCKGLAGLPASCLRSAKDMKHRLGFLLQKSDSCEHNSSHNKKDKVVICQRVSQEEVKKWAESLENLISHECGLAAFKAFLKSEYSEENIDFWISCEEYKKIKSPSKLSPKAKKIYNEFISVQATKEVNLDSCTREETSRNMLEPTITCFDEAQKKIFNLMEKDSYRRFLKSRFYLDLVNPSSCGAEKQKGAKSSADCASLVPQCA
MrgX1 agonist = agonists of human MrgX1 receptor. hit rate 0.44% among 310,000. Q96LB2. AID 588627. MrgX1-HEK293 cells, Fluo-4 calcium fluorescence, agonist mode; stronger effect = higher value. B-score at 10 µM;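 active = calcium response B-score plate-corrected fluorescence ratio at least 3 library SD, with starting fluorescence B-score inside 5 SD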
Target sequence (Q96LB2 whole entry, looked up): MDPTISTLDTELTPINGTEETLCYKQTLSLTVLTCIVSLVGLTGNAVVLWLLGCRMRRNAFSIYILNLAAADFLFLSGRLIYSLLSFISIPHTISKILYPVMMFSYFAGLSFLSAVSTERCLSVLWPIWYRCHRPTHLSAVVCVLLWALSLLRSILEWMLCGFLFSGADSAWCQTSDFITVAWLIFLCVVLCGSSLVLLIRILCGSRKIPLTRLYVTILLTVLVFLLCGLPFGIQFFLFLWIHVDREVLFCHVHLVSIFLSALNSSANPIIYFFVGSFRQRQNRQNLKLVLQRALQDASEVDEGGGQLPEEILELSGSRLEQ
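Test system: HEK293 cells stably expressing human MrgX1 receptor; amount: 15,000 cells per well; doses: compound delivered in addition one of three; times: overnight plating before 1 h dye loading; detection: Fluo-4 NW calcium-flux fluorescence, kinetic read; read-out basis: B-scored fluorescence response ratio; controls: positive and negative controls per plate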
MrgX1 antag = blocks BAM8-22 activation of human MrgX1 receptor; Q96LB2; MRGX1-HEK293 calcium flux, Fluo-4, BAM8-22 antagonism; stronger effect = lower value; B-score at 10 µM; hit rate 1.3% among 310,000;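 active = calcium-response B-score plate-corrected more than 3 library SD below zero, starting fluorescence within 5 deviations, no agonist response on first addition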;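 also: peak minus trough fluorescence over baseline after final BAM8-22 challenge near maximal dose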
MrgX1 PAM = human MrgX1 positive allosteric modulation, primary screen. Q96LB2. MrgX1-HEK293, Fluo-4 calcium flux, FDSS; stronger effect = higher value. B-score at 10 µM. hit rate 0.63% among 310,000;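 active = plate-corrected calcium response at least 3 library SD above typical, normal starting fluorescence, not activating the receptor alone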;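 also: compound read alongside a low EC10 to EC30 dose of BAM8-22 agonist; peak minus trough fluorescence over baseline measured at the second addition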
Starred values were filed as active, the others as inactive; i = inactive; nt = no result given.

SMILES	RGS4 act	RGS4 inh	MrgX1 agonist	MrgX1 antag	MrgX1 PAM
CCN(CC)CCCCN1c2ccccc2Sc2ccccc21	-7.2*	i	i	i	i
COc1ccc(CC(=O)NC(C)c2nnc(SCC(=O)c3ccc(Br)cc3)n2C)cc1 (configuration not stated)	i	i	i	-7.4*	i
CC1(C)CCCN(C(=O)N2c3ccccc3Sc3ccccc32)C1	-9.2*	i	i	i	i
Cc1ccc(OCC(=O)OCC(=O)c2ccccc2)cc1C	i	i	i	i	i
CC(=Nc1ccccc1O)c1sc2ccccc2c1O	i	i	i	i	i
COc1ccc(C(=O)c2sc3nc(-c4ccccc4)ccc3c2N)cc1	i	i	i	i	11*
Cc1ccccc1N=C(NOCc1ccc(Cl)cc1Cl)c1nonc1N	-7.3*	i	i	i	i
O=C(COC(=O)/C=C/c1ccccc1)NCC1CCCO1 (configuration not stated)	i	i	i	i	9.8*
Cc1nnc(NC(=O)c2ccc(F)c(S(=O)(=O)N3CCCCC3)c2)s1	i	i	i	i	i
O=C(Nc1nc(SCc2ccc(F)cc2)ns1)c1ccco1	i	8.2*	i	i	i
CCOc1ccc(C2C=C(c3ccccc3)Nc3ncnn32)cc1 (configuration not stated)	i	i	i	i	11*
CN(C)CCCOc1cccc(Oc2ccccc2)c1	-7.5*	i	i	i	i
N#CC1CC(c2ccc([N+](=O)[O-])cc2)=NN1c1ccc([N+](=O)[O-])cc1 (configuration not stated)	i	i	i	-6.2*	i
COc1cc(NC(C)CCCN)c2ncccc2c1Oc1ccccc1 (configuration not stated)	i	i	i	i	i
CCOC(=O)c1sc2nc(CSc3ccccc3)nc(N3CCC(C(N)=O)CC3)c2c1C	i	i	i	i	i
CCN1CCN(S(=O)(=O)c2ccc(Cl)c(C(=O)NC(C)c3ccccc3Cl)c2)CC1 (configuration not stated)	i	i	i	-5.4*	i
COn1c(SC(C)C)nc2ccccc2c1=O	i	i	i	i	9.2*
O=C(CSc1ccc(-c2nc3ccccc3[nH]2)cn1)Nc1ccc(S(=O)(=O)N2CCCC2)cc1	-7.1*	i	i	i	i
CCOc1cc(CNCCO)cc(Br)c1OCc1ccc(Cl)cc1Cl	-7.7*	i	i	i	i
CCN(CC)CCOC(=O)C1(c2ccc([N+](=O)[O-])cc2)CCCC1	nt	nt	i	i	i
CC(C)COc1cccc(-c2cc(C(=O)N/N=C/c3ccncc3)c3ccccc3n2)c1	-7.4*	i	i	i	i
O=S(=O)(c1ccc(Br)cc1)N1CCCN(Cc2cccc(F)c2)CC1	-8.3*	i	i	i	i
CN(C)CC/C=C1/c2cc(F)ccc2Sc2ccc(Cl)cc21	-10*	i	i	i	i
O=C1CC(N2CCN(c3ccccc3)CC2)C(=O)N1c1cccc(Br)c1 (configuration not stated)	i	i	i	i	i
COc1ccc(N(CC(=O)NCc2ccco2)C(=O)CCC(=O)Nc2nccs2)cc1	i	i	i	i	i
SMILES	RGS4 act	RGS4 inh	MrgX1 agonist	MrgX1 antag	MrgX1 PAM
O=C(NCCCN1CCCC1)c1ccc2c(c1)N(Cc1ccccc1)CCS2	-7.4*	i	i	i	i
O=C(O)/C(=C\c1ccc2ccccc2c1)c1cccc2ccccc12	i	i	i	i	i
O=C(Oc1ccc(-c2cnc3ccccc3n2)cc1)c1cc([N+](=O)[O-])ccc1Cl	i	i	i	-4.9*	i
COc1ccc(N2CC(C(=O)N[C@H](C(=O)NC3CCCCC3)C(C)C)CC2=O)cc1 (some centres not stated)	i	i	i	i	i
COc1cccc(C(O)c2nc3ccccc3n2C(C)C)c1OC (configuration not stated)	i	i	i	i	i
CC1C(=O)N2CCCc3cc(S(=O)(=O)N(C)CCC#N)cc1c32 (configuration not stated)	i	i	i	i	i
Cn1ccnc1C1CCCCN1C(=O)c1cc(COc2ccc(F)cc2Cl)on1 (configuration not stated)	-7.4*	i	i	i	i
Nc1ccc2c3c(cccc13)C(=O)N(c1ccccc1)C2=O	i	i	nt	nt	nt
CCCCn1c(N)c(N(CCOC)C(=O)COC(=O)C(C)Oc2ccc(Cl)cc2)c(=O)[nH]c1=O (configuration not stated)	i	i	i	i	i
COc1ccc(-n2c(C)cc(/C=C3/SC(=S)N(C)C3=O)c2C)cc1	i	i	i	i	i
Cc1[nH]n(-c2ccccc2)c(=O)c1C(C[N+](=O)[O-])c1ccccc1Cl (configuration not stated)	i	i	46*	i	i
Cc1ccc(C)c(NC(=S)NC(NC(=O)Cc2cccc3ccccc23)C(Cl)(Cl)Cl)c1 (configuration not stated)	i	i	i	-9.1*	i
CC1CC(CC(C)C(=O)NC(=S)Nc2ccc(S(N)(=O)=O)cc2)C(=O)O1 (configuration not stated)	i	i	i	-6.5*	i
O=C1C2C3c4ccccc4C(c4ccccc43)C2C(=O)N1CN1CCOCC1 (configuration not stated)	i	i	i	i	i
C/C(N)=C(/C#N)C(=O)CN1CCCCC1	i	i	i	i	i
CCOC(=O)c1nn(-c2cc(C(=O)OC)cc(C(=O)OC)c2)cc1O	i	i	i	i	i
COc1cccc(C(=O)Nc2ccc(NC(C)=O)cc2)c1	i	i	i	i	i
CC(Oc1ccccc1Cl)C(=O)Nc1ccc(S(=O)(=O)N2CCCC2)cc1 (configuration not stated)	-7.2*	i	i	i	i
COc1ccc(-c2n[nH]c(=S)n2-c2ccccc2C)cc1	i	i	i	i	i
Nc1nc(CN2CCCCCC2)nc(Nc2ccccc2)n1	i	i	i	i	i
CC(C)Oc1cccc(C2NC(=O)c3ccccc3O2)c1 (configuration not stated)	i	i	i	i	i
C=C(C)Cn1c(-c2cccc([N+](=O)[O-])c2)n[nH]c1=S	i	i	i	-4.8*	i
